Test results from ChEMBL document CHEMBL1148429, “Penicillin-derived inhibitors that simultaneously target both metallo- and serine-beta-lactamases” (Bioorg Med Chem Lett, 2004).
In brackets after ≈: the same amount, converted by molar mass.

Columns and labels:
Pseudomonas aeruginosa [1] = assay: Synergistic activity against VIM-1 beta lactamase produced by Pseudomonas aeruginosa presence of piperacillin (1:1); R = Resistant
Pseudomonas aeruginosa [2] = assay: Synergistic activity against SPM-1 beta lactamase produced by Pseudomonas aeruginosa in presence of piperacillin (1:1); R = Resistant
Pseudomonas aeruginosa [3] = assay: Synergistic activity against VIM-7 beta lactamase produced by Pseudomonas aeruginosa presence of piperacillin (1:1) and compound 5c; R = Resistant
Escherichia coli [4] = assay: Synergic activity against IMP-1 beta lactamase produced by Escherichia coli in presence of piperacillin (1:1) and compound 5c; S = susceptible; assay type: functional
Summary of the method: (§1)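 Synergy with piperacillin against metallo-β-lactamase-producing strains (IMP-1; SPM-1, VIM-1 or VIM-7 carriers). The initial screen used […] at a 1:1 antibiotic:inhibitor ratio. Inhibitor was tested with tazobactam or DVR-II-183 added as a serine β-lactamase inhibitor, or without one.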

Pseudomonas aeruginosa [5] = assay: Synergistic activity against VIM-7 beta lactamase produced by Pseudomonas aeruginosa presence of piperacillin (1:1); R = Resistant
Pseudomonas aeruginosa [6] = assay: Synergistic activity against VIM-1 beta lactamase produced by Pseudomonas aeruginosa presence of piperacillin (1:1) and compound 5c; S = susceptible
Pseudomonas aeruginosa [7] = assay: Synergistic activity against SPM-1 beta lactamase produced by Pseudomonas aeruginosa in presence of piperacillin (1:1) and compound 5c; S = susceptible
Escherichia coli [8] = assay: Synergic activity against IMP-1 beta lactamase produced by Escherichia coli in presence of piperacillin (1:1); R = Resistant; assay type: functional
Beta-lactamase L1 = Beta-lactamase L1 (Stenotrophomonas maltophilia, UniProt P52700); assay: Beta-Lactamase Inhibition of metallo-beta-lactamase representative class B (L1) enzyme
Summary of the method: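 For the metallo enzyme, inhibitor and enzyme were preincubated for 4 min. Concentrated nitrocefin was then added to give the final assay volume, and IC50 was determined.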

[9] = target: Beta-lactamase TEM (Escherichia coli) (UniProt P62593); assay: Beta-Lactamase inhibitory activity against representative class A (TEM-1) serine enzyme from Escherichia coli ATCC 35218 in presence of Piperacillin
Summary of the method: (§2)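 MIC of piperacillin against β-lactamase-producing strains, with the piperacillin concentration varied and the inhibitor held constant at […].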

Escherichia coli [10] = assay: Synergic activity against IMP-1 beta lactamase produced by Escherichia coli in presence of Piperacillin and Tazobactam; S = susceptible; assay type: functional
Summary of the method: as §1

Pseudomonas aeruginosa [11] = assay: Synergistic activity against SPM-1 beta lactamase produced by Pseudomonas aeruginosa in presence of Piperacillin and Tazobactam; R = Resistant
Pseudomonas aeruginosa [12] = assay: Synergistic activity against VIM-7 beta lactamase produced by Pseudomonas aeruginosa in presence of Piperacillin and Tazobactam; R = Resistant
Staphylococcus aureus [13] = assay: Antibacterial activity was determined against the Staphylococcus aureus ATCC 29213 in presence of Piperacillin; assay type: functional
Summary of the method: as §2

[14] = target: Beta-lactamase (Escherichia coli K-12) (UniProt P00811)
[15] = target: T1, Metallo-beta-lactamase type 2 (Bacillus cereus, UniProt P14488); assay: Inhibition of class B (BCII) metallo-beta-lactamase representative enzyme
T1 sequence (P14488 whole entry): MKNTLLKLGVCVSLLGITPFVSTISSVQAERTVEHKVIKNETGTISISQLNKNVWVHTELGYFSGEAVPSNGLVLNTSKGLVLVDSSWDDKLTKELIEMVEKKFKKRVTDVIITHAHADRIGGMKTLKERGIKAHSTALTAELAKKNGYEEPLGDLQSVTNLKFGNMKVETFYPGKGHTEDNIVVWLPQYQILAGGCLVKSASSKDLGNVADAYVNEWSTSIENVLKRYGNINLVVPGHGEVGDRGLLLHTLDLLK
Summary of the method: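 BCII metallo-β-lactamase assay: inhibitor and enzyme incubated together for 4 min in 970 µL, then concentrated nitrocefin added to 1 mL final volume. IC50 determined from nitrocefin hydrolysis.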

Pseudomonas aeruginosa [16] = assay: Synergistic activity against VIM-1 beta lactamase produced by Pseudomonas aeruginosa in presence of Piperacillin and Tazobactam; R = Resistant
Beta-lactamase TEM = Beta-lactamase TEM (Escherichia coli, UniProt P62593); assay: Beta-Lactamase inhibitory activity against representative class A (TEM-1) serine enzyme
Summary of the method: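 Serine β-lactamase assay: inhibitor preincubated with enzyme for 4 min in 100 µL, then an aliquot transferred into dilute nitrocefin substrate (1 mL final). IC50 is expressed as the inhibitor concentration in the 100 µL incubation, from multiple experiments.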

[17] = Synergic activity of compound was determined against IMP-1 beta lactamase produced by Escherichia coli; assay type: functional
Summary of the method: as §1

[18] = Synergistic activity of compound was determined against VIM-7 beta lactamase produced by Pseudomonas aeruginosa
[19] = target: Beta-lactamase TEM (Escherichia coli) (UniProt P62593); assay: Beta-Lactamase inhibitory activity against represent active class A (TEM-1) serine enzyme from Escherichia coli ATCC 35218
Staphylococcus aureus [20] = assay: Antibacterial activity was determined against the Staphylococcus aureus ATCC 29213; assay type: functional
[21] = Synergistic activity of compound was determined against SPM-1 beta lactamase produced by Pseudomonas aeruginosa
[22] = Synergistic activity of compound was determined against […]; assay type: functional, plasmodium aeruginosa; settings: Pseudomonas aeruginosa
Summary of the method: as §1

Beta-lactamase TEM (Escherichia coli), sequence (P62593 whole entry): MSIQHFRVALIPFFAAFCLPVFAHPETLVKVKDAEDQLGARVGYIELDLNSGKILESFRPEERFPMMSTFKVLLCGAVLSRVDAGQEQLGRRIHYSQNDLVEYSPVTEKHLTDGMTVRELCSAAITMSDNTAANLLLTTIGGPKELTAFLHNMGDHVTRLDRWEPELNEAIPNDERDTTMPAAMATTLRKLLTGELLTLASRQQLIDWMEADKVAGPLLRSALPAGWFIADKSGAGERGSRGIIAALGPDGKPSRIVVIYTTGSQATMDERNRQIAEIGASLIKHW
Beta-lactamase TEM, sequence (P62593 whole entry): as above
Beta-lactamase L1, sequence (P52700 whole entry): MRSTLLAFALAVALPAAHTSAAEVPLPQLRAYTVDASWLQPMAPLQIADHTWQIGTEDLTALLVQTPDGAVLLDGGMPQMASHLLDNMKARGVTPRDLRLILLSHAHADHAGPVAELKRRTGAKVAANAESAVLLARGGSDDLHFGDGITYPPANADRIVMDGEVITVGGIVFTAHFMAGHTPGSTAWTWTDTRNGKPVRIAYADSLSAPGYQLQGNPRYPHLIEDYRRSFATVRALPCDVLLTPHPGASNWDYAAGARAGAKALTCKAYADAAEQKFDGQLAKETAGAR
Beta-lactamase (Escherichia coli K-12), sequence (P00811 whole entry): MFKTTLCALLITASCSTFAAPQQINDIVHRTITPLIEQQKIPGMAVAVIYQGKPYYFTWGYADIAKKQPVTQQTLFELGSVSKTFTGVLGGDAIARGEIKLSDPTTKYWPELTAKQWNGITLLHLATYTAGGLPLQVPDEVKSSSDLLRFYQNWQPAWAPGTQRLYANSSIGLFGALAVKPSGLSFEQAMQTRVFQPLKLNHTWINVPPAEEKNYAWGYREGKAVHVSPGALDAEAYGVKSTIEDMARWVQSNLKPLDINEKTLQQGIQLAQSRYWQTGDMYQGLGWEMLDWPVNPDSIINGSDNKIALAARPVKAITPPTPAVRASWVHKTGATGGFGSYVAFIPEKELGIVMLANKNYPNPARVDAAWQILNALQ

## C[C@@]1(COC(=O)Cc2ccc(O)c(O)c2)S[C@@H]2/C(=C\c3ccccn3)C(=O)N2[C@H]1C(=O)O
Pseudomonas aeruginosa [1]
  Activity: Resistant
Pseudomonas aeruginosa [2]
  Activity: Resistant
Pseudomonas aeruginosa [3]
  Activity: Resistant
Escherichia coli [4]
  Activity: Susceptible
Pseudomonas aeruginosa [5]
  Activity: Resistant
Pseudomonas aeruginosa [6]
  Activity: Susceptible
Pseudomonas aeruginosa [7]
  Activity: Susceptible
Escherichia coli [8]
  Activity: Resistant

## CC1(C)S[C@@H]2[C@@H](CS)C(=O)N2[C@H]1C(=O)O
Beta-lactamase L1
  IC50: 10.9 µM
[9]
  MIC: > 128 µg/mL
Escherichia coli [10]
  Activity: Susceptible
Pseudomonas aeruginosa [11]
  Activity: Resistant
Pseudomonas aeruginosa [12]
  Activity: Resistant
Staphylococcus aureus [13]
  MIC: 4 µg/mL
[14]
  MIC: 2 µg/mL (≈ 8.09 µM)
[15]
  IC50: 1.7 µM
Pseudomonas aeruginosa [16]
  Activity: Resistant

## CC1(C)S[C@@H]2[C@H](CO)C(=O)N2[C@H]1C(=O)O
Beta-lactamase L1
  IC50: > 200 µM
[9]
  MIC: > 128 µg/mL
Staphylococcus aureus [13]
  MIC: 4 µg/mL
Beta-lactamase TEM
  IC50: 752 µM
[14]
  MIC: 4 µg/mL (≈ 17.3 µM)
[15]
  IC50: > 200 µM

## CC1(C)S[C@@H]2[C@H](S)C(=O)N2[C@H]1C(=O)O
Beta-lactamase L1
  IC50: 41.4 µM
[9]
  MIC: > 128 µg/mL
Staphylococcus aureus [13]
  MIC: 8 µg/mL
Beta-lactamase TEM
  IC50: > 1000 µM
[14]
  MIC: 2 µg/mL (≈ 8.57 µM)
[15]
  IC50: 17.8 µM

## CC1(C)S[C@@H]2[C@@H](S)C(=O)N2[C@H]1C(=O)O
Beta-lactamase L1
  IC50: 36.9 µM
[9]
  MIC: > 128 µg/mL
Staphylococcus aureus [13]
  MIC: 8 µg/mL
Beta-lactamase TEM
  IC50: 988 µM
[14]
  MIC: 2 µg/mL (≈ 8.57 µM)
[15]
  IC50: 17.2 µM

## CC1(C)[C@H](C(=O)O)N2C(=O)[C@H](S)[C@H]2S1(=O)=O
Beta-lactamase L1
  IC50: 7.6 µM
[9]
  MIC: > 128 µg/mL
Staphylococcus aureus [13]
  MIC: 8 µg/mL
Beta-lactamase TEM
  IC50: 69.2 µM
[14]
  MIC: 2 µg/mL (≈ 7.54 µM)
[15]
  IC50: 106 µM

## CCN1CCN(C(=O)N[C@@H](C(=O)N[C@@H]2C(=O)N3[C@@H]2SC(C)(C)[C@@H]3C(=O)O)c2ccccc2)C(=O)C1=O [PIPERACILLIN]
[17]
  MIC: > 128 µg/mL
[18]
  MIC: > 128 µg/mL
[19]
  MIC: > 128 µg/mL
Staphylococcus aureus [20]
  MIC: 8 µg/mL (≈ 15.5 µM)
[21]
  MIC: > 128 µg/mL
[22]
  MIC: > 128 µg/mL
